From ChEMBL document CHEMBL4699393, “Meridianin D analogues possess antibiofilm activity against Mycobacterium smegmatis” (RSC Med Chem, 2020)

What was measured:
[1] = system: Mycolicibacterium smegmatis; assay: Antibiofilm activity against Mycobacterium smegmatis mc2 155 ATCC 700084 assessed as inhibition of biofilm formation measured after 24 hrs by crystal violet reporter assay; type: functional, organism-based; settings: MC2 155 ATCC 700084, 24 h
[2] = system: Mycolicibacterium smegmatis; assay: Antibiofilm activity against Mycobacterium smegmatis mc2 155 ATCC 700084 assessed as dispersion of preformed biofilms measured after 24 hrs by crystal violet reporter assay; type: functional, organism-based; settings: MC2 155 ATCC 700084, 24 h
Outline: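 Cultures (48 h) diluted to 0.01 in M9 minimal salts with glucose, MgSO4 and CaCl2 in PVC plates. Biofilm grown stationary at 37 °C for 48 h, washed, then fresh medium with compound added for 24 h at 37 °C. Stained with 0.1% crystal violet 30 min, solubilised in 95% ethanol, OD540 read. Media blanks subtracted. Dispersion calculated against untreated biofilm wells. At least three repeats.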

[3] = system: Mycolicibacterium smegmatis; assay: Potentiation of Cefotaxime-induced antibacterial activity against Mycobacterium smegmatis mc2 155 ATCC 700084 assessed as fold reduction in Cefotaxime MIC at 60 uM incubated for 48 hrs by alamarblue dye based broth microdilution method; type: functional
Outline: (§1)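 Inoculum from 48 h cultures set to 5 x 10^5 CFU/mL in 7H9 + ADC and pre-dosed with compound from DMSO stock at fixed concentration. β-lactam two-fold serially diluted from top concentration, with an antibiotic-only control series. Stationary 37 °C for 48 h, then alamarBlue for 8 h. MIC is the lowest blue (non-viable) well. Fold reduction is relative to the antibiotic-only MIC. Duplicates, at least two repeats.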

[4] = system: Mycolicibacterium smegmatis; assay: Potentiation of oxacillin-induced antibacterial activity against Mycobacterium smegmatis mc2 155 ATCC 700084 assessed as fold reduction in oxacillin MIC at 60 uM incubated for 48 hrs by alamarblue dye based broth microdilution method; type: functional; outline: as §1
[5] = system: Mycolicibacterium smegmatis; assay: Potentiation of Cefoxitin-induced antibacterial activity against Mycobacterium smegmatis mc2 155 ATCC 700084 assessed as fold reduction in Cefoxitin MIC at 60 uM incubated for 48 hrs by alamarblue dye based broth microdilution method; type: functional; outline: as §1
[6] = system: Mycolicibacterium smegmatis; assay: Potentiation of Ceftazidime-induced antibacterial activity against Mycobacterium smegmatis mc2 155 ATCC 700084 assessed as fold reduction in Ceftazidime MIC at 60 uM incubated for 48 hrs by alamarblue dye based broth microdilution method; type: functional; outline: as §1
[7] = system: Mycolicibacterium smegmatis; assay: Potentiation of Ampicillin-induced antibacterial activity against Mycobacterium smegmatis mc2 155 ATCC 700084 assessed as fold reduction in Ampicillin MIC at 60 uM incubated for 48 hrs by alamarblue dye based broth microdilution method; type: functional; outline: as §1
[8] = system: Mycolicibacterium smegmatis; assay: Potentiation of Cefotaxime-induced antibacterial activity against Mycobacterium smegmatis mc2 155 ATCC 700084 assessed as Cefotaxime MIC at 60 uM incubated for 48 hrs by alamarblue dye based broth microdilution method (reference value: 128 ug/ml); type: functional; outline: as §1
[9] = system: Mycolicibacterium smegmatis; assay: Potentiation of Oxacillin-induced antibacterial activity against Mycobacterium smegmatis mc2 155 ATCC 700084 assessed as Oxacillin MIC at 60 uM incubated for 48 hrs by alamarblue dye based broth microdilution method (Rvb =512 ug/ml); type: functional; outline: as §1
[10] = system: Mycolicibacterium smegmatis; assay: Potentiation of Cefoxitin-induced antibacterial activity against Mycobacterium smegmatis mc2 155 ATCC 700084 assessed as Cefoxitin MIC at 60 uM incubated for 48 hrs by alamarblue dye based broth microdilution method (reference value: 16 ug/ml); type: functional; outline: as §1
[11] = system: Mycolicibacterium smegmatis; assay: Potentiation of Ceftazidime-induced antibacterial activity against Mycobacterium smegmatis mc2 155 ATCC 700084 assessed as Ceftazidime MIC at 60 uM incubated for 48 hrs by alamarblue dye based broth microdilution method (reference value: 512 ug/ml); type: functional; outline: as §1
[12] = system: Mycolicibacterium smegmatis; assay: Potentiation of Ampicillin-induced antibacterial activity against Mycobacterium smegmatis mc2 155 ATCC 700084 assessed as Ampicillin MIC at 60 uM incubated for 48 hrs by alamarblue dye based broth microdilution method (reference value: 128 ug/ml); type: functional; outline: as §1
[13] = system: Mycolicibacterium smegmatis; assay: Antibacterial activity against Mycobacterium smegmatis mc2 155 ATCC 700084 assessed as inhibition of bacterial growth incubated for 48 hrs by alamarblue dye based broth microdilution method; type: functional
Outline: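 Inoculum from 48 h cultures set to 5 x 10^5 CFU/mL in 7H9 + ADC. Compound in DMSO two-fold serially diluted from 200 µM top concentration. Stationary 37 °C for 48 h, then alamarBlue for 8 h at 37 °C. MIC is the lowest concentration with no viable bacteria (blue, not pink). Duplicate wells, at least two independent repeats.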

Nc1nccc(-c2c[nH]c3cccc(Br)c23)n1
IC50 [1]: > 50 µM | EC50 [2]: > 50 µM

Nc1nccc(-c2c[nH]c3c(Br)cccc23)n1
IC50 [1]: 26 µM | EC50 [2]: > 50 µM

Nc1nccc(-c2c[nH]c3ccc(Cl)cc23)n1
IC50 [1]: 18.3 µM | EC50 [2]: > 50 µM

Nc1nccc(-c2c[nH]c3ccc(F)cc23)n1
IC50 [1]: 16 µM | EC50 [2]: > 50 µM

Nc1nccc(-c2c[nH]c3cc(Cl)ccc23)n1
IC50 [1]: 26.6 µM | EC50 [2]: > 50 µM

CCCn1cc(-c2ccnc(N)n2)c2cc(Br)ccc21
IC50 [1]: 15.1 µM | EC50 [2]: > 50 µM

CCCn1cc(-c2ccnc(N)n2)c2ccc(I)cc21
IC50 [1]: > 50 µM | EC50 [2]: > 50 µM

CCCCn1cc(-c2ccnc(N)n2)c2cc(Br)ccc21
IC50 [1]: 22.7 µM | EC50 [2]: > 50 µM

Nc1nccc(-c2c[nH]c3cc(F)ccc23)n1
IC50 [1]: 21.6 µM | EC50 [2]: > 50 µM

CC(C)Cn1cc(-c2ccnc(N)n2)c2ccc(Br)cc21
IC50 [1]: 50.4 µM | EC50 [2]: > 50 µM

CNc1nccc(-c2c[nH]c3ccc(Br)cc23)n1
IC50 [1]: 25.5 µM | EC50 [2]: 45 µM | fold change (FC) [3]: 2 | fold change (FC) [4]: 2 | fold change (FC) [5]: 0 | fold change (FC) [6]: 0 | fold change (FC) [7]: 2 | MIC [8]: 64 µg/mL | MIC [9]: 256 µg/mL | MIC [10]: 16 µg/mL | MIC [11]: 512 µg/mL | MIC [12]: 64 µg/mL | MIC [13]: ≥ 200 µM

CCn1cc(-c2ccnc(N)n2)c2cc(Br)ccc21
IC50 [1]: 37.1 µM | EC50 [2]: > 50 µM

Nc1nccc(-c2c[nH]c3ccc(I)cc23)n1
IC50 [1]: 13.1 µM | EC50 [2]: 28.1 µM | fold change (FC) [3]: 2 | fold change (FC) [4]: 0 | fold change (FC) [5]: 0 | fold change (FC) [6]: 0 | fold change (FC) [7]: 0 | MIC [8]: 64 µg/mL | MIC [9]: 512 µg/mL | MIC [10]: 16 µg/mL | MIC [11]: 512 µg/mL | MIC [12]: 128 µg/mL | MIC [13]: ≥ 200 µM

Cn1cc(-c2ccnc(N)n2)c2cc(Br)ccc21
IC50 [1]: 27.8 µM | EC50 [2]: > 50 µM | fold change (FC) [3]: 8 | fold change (FC) [4]: 2 | fold change (FC) [5]: 2 | fold change (FC) [6]: 8 | fold change (FC) [7]: 4 | MIC [8]: 16 µg/mL | MIC [9]: 256 µg/mL | MIC [10]: 8 µg/mL | MIC [11]: 64 µg/mL | MIC [12]: 32 µg/mL | MIC [13]: ≥ 200 µM

CCn1cc(-c2ccnc(N)n2)c2ccc(Br)cc21
IC50 [1]: 39.1 µM | EC50 [2]: > 50 µM

CCNc1nccc(-c2c[nH]c3ccc(Br)cc23)n1
IC50 [1]: 14.2 µM | EC50 [2]: 39.3 µM | fold change (FC) [3]: 0 | fold change (FC) [4]: 0 | fold change (FC) [5]: 0 | fold change (FC) [6]: 0 | fold change (FC) [7]: 2 | MIC [8]: 128 µg/mL | MIC [9]: 512 µg/mL | MIC [10]: 16 µg/mL | MIC [11]: 512 µg/mL | MIC [12]: 64 µg/mL | MIC [13]: ≥ 200 µM
